Experimental data from ChEMBL document CHEMBL5505959, “Identification of 4-amino-2-Pyridones as new potent PCSK9 inhibitors: From phenotypic hit discovery to in vivo tolerability” (Eur J Med Chem, 2024).
Activity calls are given as the source filed them. The rule behind the calls is not given here.

What was measured:
[1] = Toxicity in C57BL/6 mouse assessed as effect on kidney at 40 mg/kg, sc measured after 7 days by H and E staining based analysis; type: organism-based; details: in vivo, 168 h, time 7 day
HepG2 [2] = assay: Downregulation of proPCSK9 level in human HepG2 cells by Western blot analysis; type: functional, cell-based
Method in brief: (§1)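 HepG2 cells were treated overnight or for 24 h, alone or with simvastatin 40 μM. Lysates (1 % NP-40, 150 mM NaCl, 50 mM Tris-HCl pH 7.5) were loaded at 25 µg protein on 4–20 % SDS-PAGE. Blots were probed for proPCSK9, mature PCSK9 and LDLR, and densitometry was normalized to β-actin or GAPDH. Mean ± SD of three independent experiments.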

[3] = Toxicity in C57BL/6 mouse assessed as drug tolerance at 40 mg/kg, sc measured after 7 days; type: organism-based; details: in vivo, 168 h, time 7 day
Method in brief: (§2)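 Male C57BL/6J mice, three months old, 26–30 g (n = 5–6/group), received daily sc injections of 40 mg/kg in Transcutol, 50 µl, for seven days. Controls were vehicle and SBC-115076 4 mg/kg. Readouts were daily body weight, open-field locomotion and modified SHIRPA, and gross organ inspection. Liver H&E cryosections were scored by two operators; plasma cholesterol by colorimetric assay, PCSK9 by ELISA.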

[4] = Toxicity in C57BL/6 mouse assessed as reduction in ALT plasma level at 40 mg/kg, sc measured after 7 days by ELISA method; type: organism-based; details: in vivo, 168 h, time 7 day
Method in brief: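 Male C57BL/6J mice, 3 months old, dosed subcutaneously at 40 mg/kg daily for seven days in Transcutol. Killed under isoflurane 6 h after the final dose. Retro-orbital blood taken into EDTA and spun at 3000 rpm, 4 °C, 10 min. Plasma ALT measured by ELISA kit. Mean ± SEM, n = 5–6 per group.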

HepG2 [5] = assay: Downregulation of PCSK9 protein level in human HepG2 cells at 2.5 uM by Western blot analysis; type: functional, cell-based; method in brief: as §1
HepG2 [6] = assay: Upregulation of LDLR/PCSK9 in human HepG2 cells at 2.5 to 5 uM in presence of simvastatin by Western blot analysis; type: functional, cell-based; details: dose 2.5-5 µM
Method in brief: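 HepG2 cells grown in MEM with 10 % FBS. Incubated overnight with test compound with or without simvastatin 40 μM (simvastatin dissolved in 0.1 M NaOH, pH 7.4). Lysates in 1 % NP-40 buffer; 25 µg protein run on 4–20 % SDS-PAGE. Immunoblotted for PCSK9 and LDLR, normalized to GAPDH by densitometry. Mean ± SD of three experiments, one-way ANOVA.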

[7] = Toxicity in C57BL/6 mouse assessed as inflammatory cells infiltration at 40 mg/kg, sc measured after 7 days by histopathological analysis; type: organism-based; details: in vivo, 168 h, time 7 day
Method in brief: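 Male C57BL/6J mice, 3 months old, 26–30 g, given 40 mg/kg subcutaneously in 100 % Transcutol (vehicle group) for seven days. Killed 6 h after the last injection. Liver fixed in 4 % PFA, cryoprotected in 20 % sucrose and cut into 7 µm cryosections. Sections stained with hematoxylin/eosin and scored by two operators for hepatocyte arrangement, inflammatory infiltration and necrosis.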

[8] = Toxicity in C57BL/6 mouse assessed as effect on spleen at 40 mg/kg, sc measured after 7 days by H and E staining based analysis; type: organism-based; details: in vivo, 168 h, time 7 day
[9] = Toxicity in C57BL/6 mouse assessed as cellular necrosis at 40 mg/kg, sc measured after 7 days by histopathological analysis; type: organism-based; details: in vivo, 168 h, time 7 day; method in brief: as §2
[10] = Downregulation of PCSK9 mRNA level in human HepG2 cells at 5 uM by qRT-PCR analysis relative to control; type: functional
Method in brief: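 Total RNA was taken from treated HepG2 cells for RT-qPCR of PCSK9, FAS and HMG-CoA reductase. Cycling was 50 °C 10 min, 95 °C 2 min, then 40 cycles of 95 °C 5 s and 60 °C 10 s. Relative quantification used ΔΔCt against 18S, corrected for primer efficiency. Mean ± SD of three independent experiments.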

HepG2 [11] = assay: Inhibition of simvastatin induced PCSK9 level in human HepG2 cells at 2.5 to 5 uM by Western blot analysis; type: functional, cell-based; details: dose 2.5-5 µM; method in brief: as §1
[12] = Toxicity in C57BL/6 mouse assessed as changes in fur sheen at 40 mg/kg, sc measured after 7 days; type: organism-based; details: in vivo, 168 h, time 7 day; method in brief: as §2
[13] = Toxicity in C57BL/6 mouse assessed as effect on plasma total cholesterol level at 40 mg/kg, sc measured after 7 days by biochemical assay; details: in vivo, 168 h
[14] = Toxicity in C57BL/6 mouse assessed as abnormal arrangements of hepatocyte at 40 mg/kg, sc measured after 7 days by histopathological analysis; type: organism-based; details: hepatocytes, 168 h, time 7 day; method in brief: as §2
[15] = Toxicity in C57BL/6 mouse assessed as spontaneous locomotor activity at 40 mg/kg, sc measured after 7 days; type: organism-based; details: in vivo, 168 h, time 7 day
Method in brief: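 Open-field test in male C57BL/6J mice: 10 min free exploration of a 50 × 50 × 40 cm wooden chamber, with distance and speed tracked automatically. Basal sessions were run before dosing, then testing continued across daily 50 µl subcutaneous injections (40 mg/kg, Transcutol vehicle). Distance, mean speed and % time in corners and arena were recorded as part of a modified SHIRPA screen.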

[16] = Toxicity in C57BL/6 mouse assessed as effect on liver at 40 mg/kg, sc measured after 7 days by H and E staining based analysis; type: organism-based; details: in vivo, 168 h, time 7 day; method in brief: as §2
[17] = Toxicity in C57BL/6 mouse assessed as effect on gut at 40 mg/kg, sc measured after 7 days by macroscopic analysis; details: in vivo, 168 h
[18] = Toxicity in C57BL/6 mouse assessed as effect on body weight at 40 mg/kg, sc measured after 7 days; type: organism-based; details: in vivo, 168 h, time 7 day; method in brief: as §2
[19] = Toxicity in C57BL/6 mouse assessed as defecations at 40 mg/kg, sc measured after 7 days; type: organism-based; details: in vivo, 168 h, time 7 day; method in brief: as §2
HepG2 [20] = assay: Cytotoxicity against human HepG2 cells assessed as reduction in cell viability at 5 uM measured after 24 hrs by SRB assay relative to control; type: functional
Method in brief: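 HepG2 seeded 8000 cells/well in complete MEM; next day medium replaced with 0.4 % FBS medium containing compound or DMSO control. Viability was read by sulforhodamine B assay after 24 h, with absorbance at 570 nm. Dose-response series used 6.25, 12.5, 25, 50 or 100 μM; newer analogues were tested at a fixed 5 μM. Data are mean ± SD of three independent experiments.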

HepG2 [21] = assay: Induction of LDLR expression in human HepG2 cells by Western blot analysis; type: functional, cell-based; method in brief: as §1
[22] = Toxicity in C57BL/6 mouse assessed as effect on urination at 40 mg/kg, sc measured after 7 days; type: organism-based; details: in vivo, 168 h, time 7 day; method in brief: as §2
HepG2 [23] = assay: Downregulation of mature PCSK9 level in human HepG2 cells by Western blot analysis; type: functional, cell-based; method in brief: as §1
[24] = Toxicity in C57BL/6 mouse assessed as effect on brain at 40 mg/kg, sc measured after 7 days by H and E staining based analysis; type: organism-based; details: in vivo, 168 h, time 7 day
[25] = Inhibition of PCSK9 expression in human HepG2 cells at 5 to 10 uM by ELISA method relative to control; type: functional; details: dose 5-10 µM
Method in brief: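 Secreted PCSK9 was measured in HepG2 conditioned media with a human PCSK9 DuoSet sandwich ELISA. Media were centrifuged at 15000 rpm for 10 min and diluted before reading absorbance at 450 nm. Values were normalized to HepG2 total protein content. Mean ± SD of three independent experiments.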

[26] = Toxicity in C57BL/6 mouse assessed as tremor at 40 mg/kg, sc measured after 7 days; type: organism-based; details: in vivo, 168 h, time 7 day
Method in brief: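 General health of subcutaneously dosed C57BL/6J mice (40 mg/kg daily, Transcutol, seven days) was tracked with a modified SHIRPA screen covering phenotype, sensory and neuropsychiatric functions. Body weight was recorded daily as % change from the day −3 to −1 baseline.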

[27] = Toxicity in C57BL/6 mouse assessed as abnormal secretion at 40 mg/kg, sc measured after 7 days; type: organism-based; details: in vivo, 168 h, time 7 day; method in brief: as §2

SMILES: Cc1cc(NCc2ccc(C(F)(F)F)cc2)cc(=O)n1Cc1ccc(C(F)(F)F)cc1
- Activity [1]: Non-Toxic
- Activity (HepG2 [2]): Active
- Activity [3]: Non-Toxic
- Activity [4]: Non-Toxic
- Activity (HepG2 [5]): Active
- Activity (HepG2 [6]): Active
- Activity [7]: Non-Toxic
- Activity [8]: Non-Toxic
- Activity [9]: Non-Toxic
- Activity [10]: 100%
- inhibition (HepG2 [11]): Active
- Activity [12]: Non-Toxic
- Activity [13]: Non-Toxic
- Activity [14]: Non-Toxic
- Activity [15]: Non-Toxic
- Activity [16]: Non-Toxic
- Activity [17]: Non-Toxic
- Activity [18]: Non-Toxic
- Activity [19]: Non-Toxic
- Activity (HepG2 [20]): >95%
- Activity (HepG2 [21]): Active
- Activity [22]: Non-Toxic
- Activity (HepG2 [23]): Active
- Activity [24]: Non-Toxic
- inhibition (INH) [25]: 100%
- Activity [26]: Non-Toxic
- Activity [27]: Non-Toxic
